Test results: BindingDB's records for doi:10.1021/jm960652r (Genentech, 1997)

Key:
[1] = molecular target: T1, Integrin alpha-IIb/beta-3 (Homo sapiens, UniProt P08514+P05106); assay: Inhibition of thrombin-induced platelet aggregation assay at 20 uM
[2] = molecular target: T1, Integrin alpha-IIb/beta-3; assay: Inhibition of 17.5 uM ADP-induced platelet aggregation of human platelet-rich plasma
In short: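 Aggregation of human platelets in platelet-rich plasma. Values are the average of at least 3 determinations.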

T1 sequence (P05106 27-788 limits assumed): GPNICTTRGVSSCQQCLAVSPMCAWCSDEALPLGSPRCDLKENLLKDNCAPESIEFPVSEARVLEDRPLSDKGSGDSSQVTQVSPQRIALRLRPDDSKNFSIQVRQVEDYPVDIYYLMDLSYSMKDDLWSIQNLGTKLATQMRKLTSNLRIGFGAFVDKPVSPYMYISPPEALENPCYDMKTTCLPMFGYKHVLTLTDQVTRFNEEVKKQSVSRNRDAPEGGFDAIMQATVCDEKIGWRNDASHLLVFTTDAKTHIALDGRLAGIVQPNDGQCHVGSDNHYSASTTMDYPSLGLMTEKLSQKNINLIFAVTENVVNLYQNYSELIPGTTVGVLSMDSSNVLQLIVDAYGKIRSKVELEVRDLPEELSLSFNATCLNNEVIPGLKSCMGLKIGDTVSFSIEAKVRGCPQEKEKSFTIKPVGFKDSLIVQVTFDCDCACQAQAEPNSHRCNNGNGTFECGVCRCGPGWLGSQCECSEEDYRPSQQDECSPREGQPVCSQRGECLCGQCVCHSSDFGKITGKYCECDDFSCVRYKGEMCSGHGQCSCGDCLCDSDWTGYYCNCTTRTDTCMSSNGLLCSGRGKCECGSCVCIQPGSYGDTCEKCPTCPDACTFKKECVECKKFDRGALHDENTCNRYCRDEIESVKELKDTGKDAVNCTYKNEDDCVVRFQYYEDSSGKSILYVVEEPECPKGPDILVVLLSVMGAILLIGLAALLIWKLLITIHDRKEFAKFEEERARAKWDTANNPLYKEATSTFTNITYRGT
T1 sequence (P08514 32-887 limits assumed): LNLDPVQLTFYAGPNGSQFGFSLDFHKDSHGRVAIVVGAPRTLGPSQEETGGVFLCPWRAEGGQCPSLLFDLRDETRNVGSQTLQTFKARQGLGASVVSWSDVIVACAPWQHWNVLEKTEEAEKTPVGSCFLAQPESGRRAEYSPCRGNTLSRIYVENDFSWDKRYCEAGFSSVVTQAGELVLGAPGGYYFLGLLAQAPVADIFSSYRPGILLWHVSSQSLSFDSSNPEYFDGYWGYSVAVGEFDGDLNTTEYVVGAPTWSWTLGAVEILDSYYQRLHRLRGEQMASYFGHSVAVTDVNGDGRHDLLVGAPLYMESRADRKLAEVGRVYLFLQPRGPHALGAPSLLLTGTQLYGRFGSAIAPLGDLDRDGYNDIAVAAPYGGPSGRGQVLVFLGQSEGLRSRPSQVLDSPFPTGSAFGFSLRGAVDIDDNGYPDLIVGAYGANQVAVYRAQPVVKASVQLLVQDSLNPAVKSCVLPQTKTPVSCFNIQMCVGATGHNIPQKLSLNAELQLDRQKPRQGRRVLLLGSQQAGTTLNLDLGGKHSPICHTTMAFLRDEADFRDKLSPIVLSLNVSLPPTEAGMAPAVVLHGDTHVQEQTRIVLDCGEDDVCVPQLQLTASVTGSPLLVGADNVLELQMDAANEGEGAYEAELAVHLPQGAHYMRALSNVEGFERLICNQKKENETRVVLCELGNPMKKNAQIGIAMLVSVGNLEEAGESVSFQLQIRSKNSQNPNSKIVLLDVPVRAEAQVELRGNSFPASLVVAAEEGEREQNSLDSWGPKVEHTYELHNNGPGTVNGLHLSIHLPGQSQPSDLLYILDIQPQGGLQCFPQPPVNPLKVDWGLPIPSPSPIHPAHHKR
T1 sequence (P08514 891-1039 limits assumed): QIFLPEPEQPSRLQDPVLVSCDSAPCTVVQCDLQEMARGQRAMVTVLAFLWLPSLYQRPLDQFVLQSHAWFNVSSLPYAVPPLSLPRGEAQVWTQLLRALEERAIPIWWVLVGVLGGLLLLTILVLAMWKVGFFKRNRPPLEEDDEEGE

Compound | IC50 [1] [nM] | IC50 [2] [nM]
CN1C(=O)CN(CCC(=O)O)C(=O)c2cc(C#Cc3ccc(C(=N)N)cc3)ccc21 [3-[7-(4-Carbamimidoyl-phenylethynyl)-1-methyl-2,5-dioxo-1,2,3,5-tetrahydro-benzo[e][1,4]diazepin-4-yl]-propionic acid(G6249)] | 213 | 
C[C@H](CC(=O)O)N1CC(=O)N(C(C)(C)C)c2c(Cl)cc(C#Cc3ccc(C(=N)N)cc3)cc2C1=O [(R)-3-[1-tert-Butyl-7-(4-carbamimidoyl-phenylethynyl)-9-chloro-2,5-dioxo-1,2,3,5-tetrahydro-benzo[e][1,4]diazepin-4-yl]-butyric acid] |  | 1300
C[C@H](CC(=O)O)N1CC(=O)N(C)c2ccc(C#Cc3ccc(C(=N)N)cc3)cc2C1=O [(R)-3-[7-(4-Carbamimidoyl-phenylethynyl)-1-methyl-2,5-dioxo-1,2,3,5-tetrahydro-benzo[e][1,4]diazepin-4-yl]-butyric acid] |  | 820
C[C@@H](CC(=O)O)N1CC(=O)N(C)c2c(Cl)cc(C#Cc3ccc(C(=N)N)cc3)cc2C1=O [(S)-3-[7-(4-Carbamimidoyl-phenylethynyl)-9-chloro-1-methyl-2,5-dioxo-1,2,3,5-tetrahydro-benzo[e][1,4]diazepin-4-yl]-butyric acid] | 313 | 159

Continued, values first:

IC50 [1] [nM] | IC50 [2] [nM] | Compound
 | 92 | C[C@@H](CC(=O)O)N1CC(=O)N(C(C)(C)C)c2ccc(C#Cc3ccc(C(=N)N)cc3)cc2C1=O [(S)-3-[1-tert-Butyl-7-(4-carbamimidoyl-phenylethynyl)-2,5-dioxo-1,2,3,5-tetrahydro-benzo[e][1,4]diazepin-4-yl]-butyric acid]
60 | 34 | C[C@@H](CC(=O)O)N1CC(=O)N(C(C)(C)C)c2c(Cl)cc(C#Cc3ccc(C(=N)N)cc3)cc2C1=O [(S)-3-[1-tert-Butyl-7-(4-carbamimidoyl-phenylethynyl)-9-chloro-2,5-dioxo-1,2,3,5-tetrahydro-benzo[e][1,4]diazepin-4-yl]-butyric acid]
138 | 78 | C[C@@H](CC(=O)O)N1CC(=O)N(C)c2ccc(C#Cc3ccc(C(=N)N)cc3)cc2C1=O [(S)-3-[7-(4-Carbamimidoyl-phenylethynyl)-1-methyl-2,5-dioxo-1,2,3,5-tetrahydro-benzo[e][1,4]diazepin-4-yl]-butyric acid]
